According to ChEMBL document CHEMBL2169822, “Discovery and optimization of 1,3,4-trisubstituted-pyrazolone derivatives as novel, potent, and nonsteroidal farnesoid X receptor (FXR) selective antagonists” (J Med Chem, 2012):
The source made the active and inactive calls. No cut-off for these calls is given here.

How the values were obtained:
[1] = target: T1, Bile acid receptor (Homo sapiens) (UniProt Q96RI1); test: Antagonist activity at human FXR in human HepG2 cells assessed as inhibition of CDCA induced decrease of Cyp7A1 gene expression at 5 to 40 uM after 24 hrs by RT-PCR analysis; assay type: functional, cell-based
T1 sequence (whole entry): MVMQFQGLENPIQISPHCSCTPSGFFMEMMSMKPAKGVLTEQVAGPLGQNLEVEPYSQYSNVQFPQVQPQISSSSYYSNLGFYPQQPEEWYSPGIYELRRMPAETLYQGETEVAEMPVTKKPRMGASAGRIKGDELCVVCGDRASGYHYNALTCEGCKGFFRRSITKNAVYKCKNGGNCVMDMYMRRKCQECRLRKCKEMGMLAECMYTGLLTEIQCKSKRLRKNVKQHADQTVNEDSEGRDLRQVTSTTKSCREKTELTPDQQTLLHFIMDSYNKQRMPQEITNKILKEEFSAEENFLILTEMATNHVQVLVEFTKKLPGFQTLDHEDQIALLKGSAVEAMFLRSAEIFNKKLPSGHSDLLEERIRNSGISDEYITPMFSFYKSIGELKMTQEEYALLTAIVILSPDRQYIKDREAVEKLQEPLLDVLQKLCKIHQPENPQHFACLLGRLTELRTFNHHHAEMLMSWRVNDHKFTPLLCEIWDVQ
Outline: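 HepG2 cells in 6-well plates were treated with varied concentrations of compound, with or without 100 μM CDCA, for 24 h. Total RNA was taken with TRIzol and cDNA made by reverse transcription. Cyp7A1, SHP, BSEP and SREBP1c mRNA were measured by quantitative RT-PCR and normalized to β-actin. Three independent experiments.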

Mus musculus = test: Reduction of hepatic triglyceride level in cholesterol-fed C57BL/6 mouse at 50 mg/kg, po after 10 days; assay type: functional; design: scale not given: the % may be the effect or the level left
Outline: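 Male C57BL/6 mice, 8–12 weeks old, were randomized into five groups of nine. Control mice had ground chow; the other groups had chow with 2% cholesterol. Compound (50 or 100 mg/kg) or reference (100 mg/kg) was suspended in 0.5% CMC-Na and given by oral gavage; control and vehicle mice got 0.5% CMC-Na. Serum and hepatic triglyceride and total cholesterol were measured.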

[2] = target: T2, Retinoic acid receptor RXR-alpha (Homo sapiens) (UniProt P19793); test: Agonist activity at recombinant RXRalphaLBD expressed in HEK293T cells co-expressing GAL4 DBD at 20 uM by transactivation assay; assay type: functional, cell-based; conditions: HEK-293T
T2 sequence (whole entry): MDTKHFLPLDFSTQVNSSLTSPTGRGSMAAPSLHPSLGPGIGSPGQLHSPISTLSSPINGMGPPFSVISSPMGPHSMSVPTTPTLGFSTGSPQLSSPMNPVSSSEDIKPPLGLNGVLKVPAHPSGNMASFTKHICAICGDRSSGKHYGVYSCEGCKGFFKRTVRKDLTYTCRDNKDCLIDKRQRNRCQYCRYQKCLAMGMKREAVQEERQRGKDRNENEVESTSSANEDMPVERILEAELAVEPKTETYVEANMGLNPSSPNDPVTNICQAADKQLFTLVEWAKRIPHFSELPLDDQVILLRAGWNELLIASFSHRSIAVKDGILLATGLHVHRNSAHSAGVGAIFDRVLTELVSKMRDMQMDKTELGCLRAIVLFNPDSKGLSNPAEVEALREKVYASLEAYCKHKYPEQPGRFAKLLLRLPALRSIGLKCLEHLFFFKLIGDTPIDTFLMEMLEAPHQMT
Outline: (§1)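 One-hybrid assay in HEK293T cells cotransfected with a Gal4 DBD–NR-LBD fusion (RXRα, LXRα, GR, PR, PPARδ or PPARγ) plus UAS-TK-Luc reporter. Compound was 20 μM, given alone or with agonist: 9cRA 0.1 μM (RXRα), TO901317 0.5 μM (LXRα), dexamethasone 50 nM (GR), progesterone 100 nM (PR), GW1516 10 μM (PPARδ), rosiglitazone 10 μM (PPARγ). Luciferase read-out; three independent experiments.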

[3] = Antagonist activity at GST-tagged human recombinant FXRalphaLBD expressed in Escherichia coli BL21 cells assessed as inhibition of CDCA-induced SRC-1 co-activator association at 40 uM by HTRF assay; assay type: functional
Outline: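 HTRF coactivator recruitment: 10 nM GST-human FXRαLBD (residues 238–473, E. coli BL21(DE3)), 0.83 nM anti-GST-Eu cryptate, 100 nM biotin-SRC1 peptide, 41.75 nM SA/XL665. Buffer was 50 mM Hepes pH 7.0, 125 mM KF, 0.125% CHAPS, 0.05% dry milk. Compound alone or with CDCA, 30 min at room temperature. Signal was 1000×(668/620 nm). Primary screen at 40 μM; IC50 as mean ± SE, three experiments.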

[4] = target: T3, Progesterone receptor (Homo sapiens) (UniProt P06401); test: Agonist activity at recombinant PR-LBD expressed in HEK293T cells co-expressing GAL4 DBD at 20 uM by transactivation assay; assay type: functional, cell-based; conditions: HEK-293T; outline: as §1
T3 sequence (whole entry): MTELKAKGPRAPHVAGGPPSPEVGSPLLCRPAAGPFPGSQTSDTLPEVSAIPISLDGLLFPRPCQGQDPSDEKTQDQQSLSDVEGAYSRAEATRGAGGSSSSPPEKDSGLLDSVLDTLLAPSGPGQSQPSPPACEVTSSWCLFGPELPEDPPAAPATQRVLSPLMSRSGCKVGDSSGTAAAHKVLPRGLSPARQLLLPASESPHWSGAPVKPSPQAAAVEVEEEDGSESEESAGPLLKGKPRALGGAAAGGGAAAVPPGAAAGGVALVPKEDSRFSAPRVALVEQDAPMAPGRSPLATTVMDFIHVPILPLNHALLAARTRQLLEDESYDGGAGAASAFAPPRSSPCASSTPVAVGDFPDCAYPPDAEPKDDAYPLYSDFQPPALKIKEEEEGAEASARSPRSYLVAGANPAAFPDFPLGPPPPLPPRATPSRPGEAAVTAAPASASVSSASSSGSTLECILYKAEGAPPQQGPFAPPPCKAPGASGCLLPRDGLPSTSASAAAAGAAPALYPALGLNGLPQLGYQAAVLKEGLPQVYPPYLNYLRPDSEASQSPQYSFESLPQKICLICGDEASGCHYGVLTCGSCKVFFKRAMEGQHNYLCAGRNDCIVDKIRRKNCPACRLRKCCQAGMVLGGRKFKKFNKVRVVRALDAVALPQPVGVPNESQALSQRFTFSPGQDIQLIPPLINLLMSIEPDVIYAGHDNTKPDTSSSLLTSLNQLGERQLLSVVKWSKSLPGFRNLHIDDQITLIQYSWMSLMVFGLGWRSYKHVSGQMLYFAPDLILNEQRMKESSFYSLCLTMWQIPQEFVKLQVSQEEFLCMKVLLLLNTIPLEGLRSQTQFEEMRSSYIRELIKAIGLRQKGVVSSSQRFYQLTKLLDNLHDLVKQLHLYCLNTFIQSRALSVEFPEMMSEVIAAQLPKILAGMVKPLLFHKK

With COc1cc(/C=C2\C(=O)N(c3cccc([N+](=O)[O-])c3)N=C2c2ccccc2)ccc1O the inhibition [1] was “Active”, the Activity (Mus musculus) was 43.5% and the Activity [2] was “inactive”. For the same compound, the inhibition at 40 µM [3] was 70.4% and the Activity [4] was “inactive”.
